Measurements reported in ChEMBL document CHEMBL1122858, “N-(1,3,4,6,7,12b-hexahydro-2H-benzo[b]furo[2,3-a]quinolizin -2-yl)-N- methyl-2-hydroxyethane-sulfonamide: a potent and selective alpha 2-adrenoceptor antagonist” (J Med Chem, 1985).
pKi: −log10 of the molar value.

What was measured:
Rattus norvegicus [1] = organism: Rattus norvegicus; test: Tested for antagonism of clonidine in the field-stimulated rat vas deferens.; assay type: functional; conditions: read-out: pA2 (converted)
How it was run: (§1)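 Isolated, field-stimulated rat vas deferens. Clonidine probes presynaptic α2-adrenoceptors and methoxamine probes postsynaptic α1-adrenoceptors. pA2 and slope come from Schild plots using at least three antagonist concentrations and four tissues per concentration. Values are means ± SD.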

[2] = target: T1, Alpha-1A adrenergic receptor (Bos taurus, UniProt P18130); test: Evaluated for its ability to displace [3H]prazosin from alpha-1-Adrenoceptor of calf cerebral cortex; assay type: tissue-based
T1 sequence (P18130 whole entry): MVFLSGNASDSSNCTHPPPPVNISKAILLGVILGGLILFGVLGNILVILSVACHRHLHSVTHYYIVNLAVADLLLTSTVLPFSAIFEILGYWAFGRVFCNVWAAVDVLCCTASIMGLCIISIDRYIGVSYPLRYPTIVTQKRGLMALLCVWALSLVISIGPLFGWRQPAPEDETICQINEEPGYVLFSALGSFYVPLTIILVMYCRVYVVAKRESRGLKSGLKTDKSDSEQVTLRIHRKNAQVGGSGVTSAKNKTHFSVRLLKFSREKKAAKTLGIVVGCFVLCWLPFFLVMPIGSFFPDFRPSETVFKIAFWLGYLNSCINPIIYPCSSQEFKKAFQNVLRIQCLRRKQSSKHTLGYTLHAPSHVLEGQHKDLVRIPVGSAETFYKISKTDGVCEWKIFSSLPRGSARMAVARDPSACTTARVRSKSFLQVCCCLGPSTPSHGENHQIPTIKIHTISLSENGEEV

[3] = target: T2, Adrenergic receptor alpha-2 (Rattus norvegicus, UniProt P22086+P19328+P22909); test: Evaluated for its ability to displace [3H]rauwolscine from alpha-2 adrenergic receptor of rat cerebral cortex; assay type: tissue-based
T2 sequence (P22086 whole entry): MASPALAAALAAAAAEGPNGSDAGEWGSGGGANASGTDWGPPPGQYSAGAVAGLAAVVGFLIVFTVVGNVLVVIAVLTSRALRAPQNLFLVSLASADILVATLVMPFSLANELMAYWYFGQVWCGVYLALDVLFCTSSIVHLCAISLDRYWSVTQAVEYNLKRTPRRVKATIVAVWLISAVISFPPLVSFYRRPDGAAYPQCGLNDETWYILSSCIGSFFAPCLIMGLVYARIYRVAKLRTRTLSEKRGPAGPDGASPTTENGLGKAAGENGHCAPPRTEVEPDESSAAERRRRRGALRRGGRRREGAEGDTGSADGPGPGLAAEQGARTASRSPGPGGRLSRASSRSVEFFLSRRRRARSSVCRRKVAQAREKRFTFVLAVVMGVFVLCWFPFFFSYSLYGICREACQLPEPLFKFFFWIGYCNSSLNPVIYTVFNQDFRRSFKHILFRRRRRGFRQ
T2 sequence (P19328 whole entry): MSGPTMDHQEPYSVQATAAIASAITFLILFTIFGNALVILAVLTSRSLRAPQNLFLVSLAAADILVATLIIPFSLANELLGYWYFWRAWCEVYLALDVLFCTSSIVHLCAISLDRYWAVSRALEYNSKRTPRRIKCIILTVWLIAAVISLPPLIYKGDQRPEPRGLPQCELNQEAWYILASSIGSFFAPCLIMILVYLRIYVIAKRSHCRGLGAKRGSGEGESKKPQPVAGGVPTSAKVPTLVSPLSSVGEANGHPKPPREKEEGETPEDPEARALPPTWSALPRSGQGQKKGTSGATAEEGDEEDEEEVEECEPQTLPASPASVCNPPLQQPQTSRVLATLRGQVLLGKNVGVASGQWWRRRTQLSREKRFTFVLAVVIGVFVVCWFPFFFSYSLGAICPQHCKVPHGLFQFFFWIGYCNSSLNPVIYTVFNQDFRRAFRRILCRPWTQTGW
T2 sequence (P22909 whole entry): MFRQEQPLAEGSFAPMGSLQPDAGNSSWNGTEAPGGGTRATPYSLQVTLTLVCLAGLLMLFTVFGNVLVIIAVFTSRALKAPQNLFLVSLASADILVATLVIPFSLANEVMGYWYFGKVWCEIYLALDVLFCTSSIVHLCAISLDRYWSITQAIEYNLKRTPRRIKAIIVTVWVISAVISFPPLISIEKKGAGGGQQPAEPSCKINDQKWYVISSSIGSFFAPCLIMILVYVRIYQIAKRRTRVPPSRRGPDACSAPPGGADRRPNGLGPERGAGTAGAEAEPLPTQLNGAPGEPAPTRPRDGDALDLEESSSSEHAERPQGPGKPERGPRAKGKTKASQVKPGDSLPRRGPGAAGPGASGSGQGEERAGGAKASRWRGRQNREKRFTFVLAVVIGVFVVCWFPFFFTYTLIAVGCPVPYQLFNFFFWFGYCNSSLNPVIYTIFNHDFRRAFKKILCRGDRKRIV

Rattus norvegicus [4] = test: Tested for reversal of clonidine-induced mydriasis in the rat administered intravenously; assay type: functional; conditions: iv
How it was run: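 In rats, clonidine-induced mydriasis from activation of central postsynaptic α2-adrenoceptors is established first. Test agents are then scored for reversing it, as a read-out of blood-brain barrier penetration and central α2 antagonism.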

Rattus norvegicus [5] = organism: Rattus norvegicus; test: Tested for antagonism of methoxamine in the field-stimulated rat vas deferens.; assay type: functional; conditions: read-out: pA2 (converted); how it was run: as §1
[6] = target: T3, Alpha-2A adrenergic receptor (Bos taurus, UniProt Q28838); test: Evaluated for its ability to displace [3H]clonidine from alpha-2 adrenergic receptor of calf cerebral cortex; assay type: tissue-based
T3 sequence (Q28838 whole entry): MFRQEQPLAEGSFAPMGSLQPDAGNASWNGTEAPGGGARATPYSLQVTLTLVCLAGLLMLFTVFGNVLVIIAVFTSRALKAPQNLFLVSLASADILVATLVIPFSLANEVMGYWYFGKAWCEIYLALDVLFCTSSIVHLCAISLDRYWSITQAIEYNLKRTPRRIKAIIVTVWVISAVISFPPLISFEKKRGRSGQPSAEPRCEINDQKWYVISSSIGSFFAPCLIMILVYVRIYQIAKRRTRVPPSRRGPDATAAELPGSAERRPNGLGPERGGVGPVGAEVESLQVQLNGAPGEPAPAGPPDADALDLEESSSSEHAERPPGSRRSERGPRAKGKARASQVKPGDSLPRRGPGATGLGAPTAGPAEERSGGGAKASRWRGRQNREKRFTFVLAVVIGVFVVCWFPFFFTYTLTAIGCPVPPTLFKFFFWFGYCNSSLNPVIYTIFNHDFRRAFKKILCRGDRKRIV

pKi [2]	Ki [3]	pKi [6]	SMILES	Kb (Rattus norvegicus [1])	ED50 (Rattus norvegicus [4])	Kb (Rattus norvegicus [5])
5.10	190 nM	7.00	CN([C@H]1CCN2CCc3c(oc4ccccc34)[C@H]2C1)S(=O)(=O)CCO	39.8 nM	5.41 mg/kg	2510 nM
6.68	1.6 nM	8.87	CN(C1CCN2CCc3c(oc4ccccc34)C2C1)S(=O)(=O)CCO (stereo unspecified)	1.7 nM	0.0435 mg/kg	102 nM
6.96	1.1 nM	9.11	CN([C@@H]1CCN2CCc3c(oc4ccccc34)[C@@H]2C1)S(=O)(=O)CCO	0.794 nM	0.0346 mg/kg	34.7 nM
			COC(=O)[C@@H]1[C@H]2C[C@H]3c4[nH]c5ccccc5c4CCN3C[C@@H]2CC[C@@H]1O [YOHIMBINE]	22.4 nM	1.04 mg/kg	302 nM
